# Laboratory results from the RNAGym collection of RNA variant scans (doi:10.1038/nmeth.2970).
# B1: NELF-E aptamer (parent)
# chain: CCCAACGACUGCCGAGCGAGAUUACGCUUGAGCGCCCCACUGAGGAUGCCCACGGGCGAUUGGGGCACGG
# Variants of: B1
# Assay: HiTS-RAP
# Conditions: with NELF-E (Drosophila)
# How it was run: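 Aptamer DNA templates bearing a T7 promoter and a ter site were sequenced on an Illumina GAIIx flowcell. T7 RNA polymerase then transcribed them in situ, and GST-Tus halted transcription over 30 minutes at 37°C. After a 30-minute room-temperature equilibration with NELF-E-mOrange at 0.064 to 1000 nM in HEPES binding buffer, clusters were imaged, using only the first binding curve. Intensities normalised to sequencing intensity were averaged per sequence and fitted with weighted Hill fits to give Kd, retaining only fits whose variance stayed under 1,000,000.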
row,Variant,Kd [nM]
1,C12G A43G,26.1
2,G11A U28C,9.79
3,C12U A19G,5.36
4,C12G U28A,6.47
5,C12G U28G,8.85
6,C12G U28C,8.42
7,C12G G65U,8.23
8,G11U C51U,6.67
9,G11U A21U,5.9
10,G11U A21G,7.69
11,C13G A24U,7.79
12,C13G A24G,5.57
13,U10G G34A,6.95
14,U10G G34U,5.54
15,U10G G34C,13.2
16,U10G C51U,6.95
17,U10G C51A,9.77
18,U10G C51G,4.43
19,C12G A59G,57.4
20,U10G G14U,5.99
21,U10G G14C,6.25

row,Variant,Kd [nM]
1,U10G G14A,5.01
2,G11U U22G,6.4
3,C12G A39U,25
4,C12G A39G,10.3
5,G11U A39G,11.4
6,G11U A39U,21.3
7,U10G G45U,7.35
8,U10G G45A,68.6
9,C12U A31G,6.76
10,C12U U29G,5.46
11,C12G A15G,6.14
12,C12G A15U,6.36
13,C13G A43G,15.3
14,C13G A43U,27.8
15,C12G A67G,6.86
16,C12G A67U,7.12
17,G11A U22G,6.03
18,G11U A67U,9.06
19,G11U A67G,6.41
20,C12G C57U,6.51
21,U10G U60G,6.36

row,Variant,Kd [nM]
1,U10G U60A,8.76
2,U10G U60C,8.47
3,G11A C13U,5.33
4,G11A C13G,6.15
5,G11U G16U,6.7
6,G11U G16A,6.06
7,U10G G11C,5.59
8,U10G G11A,6.15
9,U10G G11U,5.48
10,C12G A46G,44.8
11,U10G G30C,5.8
12,U10G G30U,5.29
13,U10G G30A,4.59
14,U10G C50G,7.26
15,U10G C50A,16.6
16,U10G C50U,14
17,U10G U29A,4.58
18,U10G U29C,4.67
19,U10G U29G,5.05
20,G11U G20A,5.7
21,G11U G20U,7.02

row,Variant,Kd [nM]
1,C12G C66U,6.17
2,C12G G18A,7.26
3,C12G C17U,7.01
4,C12G C17G,5.66
5,C13G A31G,7.08
6,C13G A31U,5.78
7,C13G A46G,47.3
8,C13G A46U,87.3
9,U10G G18U,5.3
10,U10G G18A,5.37
11,U10G C36G,6.55
12,U10G C36A,9.48
13,U10G C36U,6.99
14,C12G A24G,5.9
15,U10G C25G,5.26
16,U10G C25U,5.86
17,U10G C25A,4.07
18,C12U G14U,8.16
19,U10G C38A,39.8
20,U10G C38G,7
